Screens: PubChem BioAssay, Johns Hopkins Ion Channel Center
Shown are actives, neighbours in structure and some others; about 3.5% of the full set was active somewhere.
RGS4 block = inhibitors of human RGS4 | B-score at 10 µM | P49798 | HEK293 M3R/RGS4 inducible, Fluo-4 calcium flux; stronger effect = higher value; triggered by carbachol at its EC20 | 310,000 compounds, 0.45% hits | AID 463165;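 active means B-score, a plate-corrected calcium signal, over three deviations above library mean, with baseline fluorescence within five deviations of library mean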;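 further: RGS4 expression induced by doxycycline in cells with stable M3 receptor; B-score is computed from the integrated fluorescence ratio over baseline after carbachol; higher B-score means a larger calcium signal and so more RGS4 inhibition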
MrgX1 ag = human MrgX1 receptor agonism, primary screen | Q96LB2 | MrgX1-HEK293 cells, Fluo-4 calcium fluorescence, agonist mode; stronger effect = higher value | B-score at 10 µM | 310,000 compounds, 0.44% hits | AID 588627;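 active means calcium response B-score plate-corrected fluorescence ratio at least 3 library SD, with starting fluorescence B-score inside 5 SD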
Target sequence (Q96LB2 whole entry, looked up): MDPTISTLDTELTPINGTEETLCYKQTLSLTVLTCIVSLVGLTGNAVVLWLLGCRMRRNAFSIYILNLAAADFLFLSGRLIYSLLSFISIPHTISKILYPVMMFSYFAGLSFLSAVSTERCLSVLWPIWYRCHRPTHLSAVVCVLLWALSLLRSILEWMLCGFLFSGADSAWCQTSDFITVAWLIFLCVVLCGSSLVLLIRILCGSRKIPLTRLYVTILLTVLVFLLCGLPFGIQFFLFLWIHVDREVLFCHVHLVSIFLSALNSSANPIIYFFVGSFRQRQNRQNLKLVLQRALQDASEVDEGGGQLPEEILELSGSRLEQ
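Test system: Stable human MrgX1 HEK293 cell line | Schedule: Overnight plating before 1 h dye loading | Read-out basis: Baseline-normalised fluorescence change ratio, B-scored | Detection: Kinetic calcium dye fluorescence, Fluo-4 NW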
MrgX1 antag = antagonists of human MrgX1 receptor | MRGX1-HEK293 calcium flux, Fluo-4, BAM8-22 antagonism; stronger effect = lower value | B-score at 10 µM | 310,000 compounds, 1.3% hits;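 active means calcium-response B-score plate-corrected more than 3 library SD below zero, starting fluorescence within 5 deviations, no agonist response on first addition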;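 further: peak minus trough fluorescence over baseline after final BAM8-22 challenge near maximal dose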
RGS4 act = RGS4 potentiation or activation. 310,000 compounds, 0.92% hits. B-score at 10 µM. HEK293 M3R/inducible RGS4, carbachol calcium flux Fluo4; stronger effect = lower value. AID 463111;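 active means B-score of the integrated calcium signal more than 4 SD below the library mean, with starting fluorescence not abnormally high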;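 further: negative B-score means reduced calcium response which marks RGS4 activation or potentiation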
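test system = HEK293 cells with stable M3R and inducible RGS4 | schedule = recording 10 s baseline at 1 Hz, 100 s post-agonist | technique = Fluo4-AM (2 µM) calcium-flux fluorescence, kinetic read | measure = Agonist-evoked peak-minus-minimum fluorescence over baseline, integrated ratio, B score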
MrgX1 PAM = human MrgX1 positive allosteric modulation, primary screen; MrgX1-HEK293, Fluo-4 calcium flux, FDSS; stronger effect = higher value; B-score at 10 µM; 310,000 compounds, 0.63% hits; AID 588675;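 active means plate-corrected calcium response at least 3 library SD above typical, normal starting fluorescence, not activating the receptor alone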;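 further: compound read alongside a low EC10 to EC30 dose of BAM8-22 agonist; peak minus trough fluorescence over baseline measured at the second addition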
RGS4 activ val = RGS4 activation, validation assay; 1,100 compounds, 89% hits; HEK293 M3R/RGS4 inducible, carbachol calcium flux Fluo4; shares compounds with RGS4 act; inhibition, % at 10 µM; AID 602282;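 active means inhibition above 3 SD of the buffer control wells, cut at about 41% in these data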;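 further: signal is the integrated peak-minus-minimum Fluo4 fluorescence over baseline ratio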
M3R Ca counter = RGS4 activator counter-screen hit in non-induced cells; shares compounds with RGS4 act; HEK293 M3R non-induced RGS4, Fluo4 calcium flux; after carbachol challenge at its EC90; inhibition, % at 10 µM; 1,100 compounds, 82% hits; AID 602283;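 active means inhibition exceeding 3 SD of buffer-only control wells, cut at about 26% in these data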;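 further: percent drop in integrated peak-minus-baseline over baseline Fluo4 ratio after carbachol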
Numbers without * were called inactive; i = inactive; nt = no result shown.

SMILES	RGS4 block	MrgX1 ag	MrgX1 antag	RGS4 act	MrgX1 PAM	RGS4 activ val	M3R Ca counter
CC1(C(O)(C#CCN2CCCCC2)c2ccccc2)CCCC1 (stereo not drawn)	i	i	i	-7.6*	i	93*	89*
O=C(c1cccs1)C1CN2CCC1CC2 (stereo not drawn)	i	i	i	-9.3*	i	60*	0
Cc1ccc(-c2nc3ccccc3c(=O)n2-c2cccc(C)n2)cc1	i	i	i	-10*	i	48*	84*
C[C@]12CCC(=O)C[C@H]1CC[C@@H]1[C@@H]2CC[C@]2(C)[C@@H](O)CC[C@@H]12	nt	i	i	nt	i	nt	nt
O=c1[nH]c(=S)n(-c2ccccc2)c(O)c1C=NCCN1CCNCC1	i	i	i	i	i	nt	nt
CCOc1ccc(N2C(=O)NC(=O)/C(=C\c3cc(OC)c(OC)cc3[N+](=O)[O-])C2=O)cc1	i	i	i	i	i	nt	nt
CN(CC(=O)Nc1ccccc1-c1ccccc1)C1CCCCC1	i	i	i	-9.6*	i	92*	55*
Brc1ccc2c(c1)C(OC1CN3CCC1CC3)c1ccccc1CS2 (stereo not drawn)	i	i	i	-14*	i	94*	90*
OC(CC#CCN1CCCCCC1)(c1ccccc1)C1CCCC1 (stereo not drawn)	i	i	i	-7.7*	i	93*	95*
COc1ccc(CN2CCCC(C(=O)c3ccc(Cl)cc3)C2)c(OC)c1 (stereo not drawn)	i	i	i	i	i	nt	nt
CCOc1cccc(CNCCc2c(C)[nH]c3ccc(OC(F)(F)F)cc23)c1O	i	i	-5.3*	-8.9*	i	90*	90*
C=C1C[C@@H]2[C@H](CC[C@]3(C)C(=O)CC[C@@H]23)[C@@]2(C)C=CC(=O)C=C12	i	i	i	i	i	nt	nt
Cc1cccc(C)c1NC(=O)CN(C)CC(=O)Nc1ccc(C#N)c(Cl)c1	i	i	i	i	i	nt	nt
CN1CCC(O)(c2ccc(Cl)cc2)C(C(=O)c2ccc(Cl)cc2)C1 (stereo not drawn)	i	i	i	-9.6*	i	94*	66*
COc1ccc(C(=O)N2CCOCC2)cc1S(=O)(=O)N1CCC(C)CC1	i	i	i	i	i	nt	nt
c1ccc(-c2cc(-c3ccccc3)[n+](-c3ccccc3)c(-c3ccccc3)c2)cc1	i	i	i	-7.8*	15*	nt	nt
COC(=O)C1C2c3ccccc3OC1(C)N=c1s/c(=C/c3cn(C)nc3C)c(=O)n12 (stereo not drawn)	i	i	i	i	7.1*	nt	nt
Cc1cc(O)c2c(C)c(CC(=O)N3C[C@H]4C[C@@H](C3)c3cccc(=O)n3C4)c(=O)oc2c1	i	i	-5.2*	i	i	nt	nt
C=CCn1c(O)c(/C(C)=N/N2CCCCCC2)c(=O)[nH]c1=O	i	i	i	i	i	nt	nt
CCOC(=O)C1=C(N)OC2=C(C(=O)CCC2)C12C(=O)N(CC(N)=O)c1ccccc12 (stereo not drawn)	i	i	i	i	i	nt	nt
CCCCc1nc(N2CCNCC2)c(C#N)c2c1CSC(C)(C)C2	i	i	i	i	i	nt	nt
COc1cccc(CNC2CN3CCC2CC3)c1OC (stereo not drawn)	i	i	i	-7.7*	i	56*	26*
O=C1/C(=C\c2cc3c(cc2Cl)OCO3)N2CCC1CC2	i	i	i	i	i	nt	nt
CCc1ccc(-c2nn(Cc3ccccc3)cc2C=O)cc1	i	i	i	i	i	nt	nt
O=C(c1ccc(Cl)cc1)C1CCCN(C2CCSCC2)C1 (stereo not drawn)	i	i	i	-7.9*	i	92*	55*
Cc1cc(Cl)ccc1C(=O)C1CCCN(C2CCSCC2)C1 (stereo not drawn)	i	i	i	-10*	i	90*	69*
CC[n+]1c(/C=C/C=C/c2ccc(N(C)C)cc2)sc2ccccc21	i	i	i	i	i	nt	nt
